In ChEMBL document CHEMBL1772969, “Synthesis, structure-activity relationship, and antimalarial activity of ureas and thioureas of 15-membered azalides” (J Med Chem, 2011):
Activity calls are given as the source filed them. No cut-off for these calls is given here.

Experiments:
[1] = Half life in mouse liver microsomes at 1 uM by LCMS analysis; format: ADME, Microsome
How it was run: (§1)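 Compound at 1 μM final with 0.5 mg/mL pooled human or mouse liver microsomes, 1.3 mM NADP, 3.3 mM MgCl₂, 0.1 M PBS pH 7.4. Reaction started with 1 U/mL G6PD, shaken at 37 °C. Aliquots quenched with cold acetonitrile at 0, 10, 20, 30 and 60 min and quantified by LCMS. t₁/₂ taken from log plot of total ion chromatogram area remaining.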

[2] = test system: Plasmodium falciparum; assay: Antimalarial activity against chloroquine-sensitive Plasmodium falciparum D6 after 48 hrs by [3H]hypoxanthine incorporation assay; format: functional, organism-based
How it was run: (§2)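 [3H]hypoxanthine incorporation assay (Desjardins method, Milhous modification) with 48 h drug exposure. Compounds and controls were 2-fold diluted across 11 concentrations. IC50 was fitted by nonlinear logistic dose-response. Values are averaged where multiple results were generated, with relative errors usually <30%.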

[3] = Half life in human liver microsomes at 1 uM by LCMS analysis; format: ADME, Microsome; how it was run: as §1
[4] = test system: Plasmodium berghei; assay: Antiplasmodial activity against Plasmodium berghei KBG-173 infected in sc dosed mouse administered bid for 3 days; format: functional
How it was run: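 Male mice (24-30 g) were infected ip with 5 × 10⁶ P. berghei KBG-173-infected erythrocytes. Drug suspended in palm/peanut oil was given sc twice daily on days 3-5 post-infection at 160, 40 or 10 mg/kg per dose, 0.01 mL/g, in groups of 4-5. Blood films were taken day 6, then biweekly to day 31. Mice smear-negative on day 31 were counted cured. CD50 is the daily dose curing 50%.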

[5] = test system: Plasmodium falciparum; assay: Antimalarial activity against chloroquine/pyrimethamine-resistant Plasmodium falciparum W2 after 48 hrs by [3H]hypoxanthine incorporation assay; format: functional, organism-based; how it was run: as §2
[6] = test system: HepG2; assay: Cytotoxicity against human HepG2 cells after 1 to 4 hrs by MTS assay; format: cell-based
How it was run: (§3)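 HepG2 and THP-1 cells grown in RPMI 1640 with 10% FBS at 37 °C, 5% CO₂, and passaged twice weekly. Compounds applied as continuous exposure. Viability read by MTS reagent, 1–4 h incubation, absorbance at 490 nm; IC₅₀ derived.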

[7] = test system: Plasmodium falciparum; assay: Antimalarial activity against multidrug-resistant Plasmodium falciparum TM91C235 after 48 hrs by [3H]hypoxanthine incorporation assay; format: functional, organism-based; how it was run: as §2
[8] = test system: THP-1; assay: Cytotoxicity against human THP1 cells after 1 to 4 hrs by MTS assay; format: cell-based; how it was run: as §3
[9] = test system: Plasmodium berghei; assay: Antiplasmodial activity against Plasmodium berghei KBG-173 infected in mouse assessed as mouse without parasitemia at 240 mg/kg, sc bid for 3 days measured on day 31; format: functional, organism-based; design: dose 240 mg/kg
How it was run: (§4)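 P. berghei KBG-173: 5 × 10⁶ infected erythrocytes injected intraperitoneally into male mice (24–30 g); parasitemia 1.0–3.7% by day 3. Oil suspension given subcutaneously twice daily at 160, 40 or 10 mg/kg on days 3–5 postinfection (totals 960/240/60 mg/kg); 4–5 mice per group. Blood films on day 6, then biweekly to day 31; film-negative on day 31 counted as cured.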

[10] = test system: Plasmodium berghei; assay: Antiplasmodial activity against Plasmodium berghei KBG-173 infected in mouse assessed as mouse without parasitemia at 60 mg/kg, sc bid for 3 days measured on day 31; format: functional, organism-based; design: dose 60 mg/kg; how it was run: as §4

| SMILES | half-life at 1 µM [1] [h] | IC50 [2] [nM] | half-life at 1 µM [3] [h] | CD50 [4] [mg/kg] | IC50 [5] [nM] | IC50 [6] [nM] | IC50 [7] [nM] | IC50 [8] [nM] | Activity [9] | Activity [10] |
| --- | --- | --- | --- | --- | --- | --- | --- | --- | --- | --- |
| CC[C@H]1OC(=O)[C@H](C)[C@@H](O[C@H]2C[C@@](C)(OC)[C@@H](O)[C@H](C)O2)[C@H](C)[C@@H](O[C@@H]2O[C@H](C)C[C@H](N(C)C)[C@H]2O)[C@](C)(O)C[C@@H](C)CN(CCCNC(=S)Nc2cccc3ccccc23)[C@H](C)[C@@H](O)[C@]1(C)O | > 2 | 116 | > 2 | 195 | 155 | 48000 | 131 | 40000 |  |  |
| CC[C@H]1OC(=O)[C@H](C)[C@@H](O[C@H]2C[C@@](C)(OC)[C@@H](O)[C@H](C)O2)[C@H](C)[C@@H](O[C@@H]2O[C@H](C)C[C@H](N(C)C)[C@H]2O)[C@](C)(O)C[C@@H](C)CN(CCCNC(=O)Nc2cccc3ccccc23)[C@H](C)[C@@H](O)[C@]1(C)O | > 2 | 215 | > 2 | 150 | 173 | > 50000 | 131 | > 50000 |  |  |
| CC[C@H]1OC(=O)[C@H](C)[C@@H](O[C@H]2C[C@@](C)(OC)[C@@H](O)[C@H](C)O2)[C@H](C)[C@@H](O[C@@H]2O[C@H](C)C[C@H](N(C)C)[C@H]2O)[C@](C)(O)C[C@@H](C)CN(CCCN(CCC#N)C(=S)NCc2ccccc2)[C@H](C)[C@@H](O)[C@]1(C)O | > 2 | 204 | > 2 | >960 | 139 | 44000 | 126 | 11000 |  |  |
| CC[C@H]1OC(=O)[C@H](C)[C@@H](O[C@H]2C[C@@](C)(OC)[C@@H](O)[C@H](C)O2)[C@H](C)[C@@H](O[C@@H]2O[C@H](C)C[C@H](N(C)C)[C@H]2O)[C@](C)(O)C[C@@H](C)CN(CCCN(CCC#N)C(=O)NC(C)c2cccc3ccccc23)[C@H](C)[C@@H](O)[C@]1(C)O (stereo partly specified) | > 2 | 200 | > 2 | 510 | 136 | 48000 | 97 | 40000 | inactive |  |
| CC[C@H]1OC(=O)[C@H](C)[C@@H](O[C@H]2C[C@@](C)(OC)[C@@H](O)[C@H](C)O2)[C@H](C)[C@@H](O[C@@H]2O[C@H](C)C[C@H](N(C)C)[C@H]2O)[C@](C)(O)C[C@@H](C)CN(CCNC(=S)Nc2ccccc2)[C@H](C)[C@@H](O)[C@]1(C)O | > 2 | 183 | > 2 |  | 443 | 48000 | 113 | 16000 |  |  |
| CC[C@H]1OC(=O)[C@H](C)[C@@H](O[C@H]2C[C@@](C)(OC)[C@@H](O)[C@H](C)O2)[C@H](C)[C@@H](O[C@@H]2O[C@H](C)C[C@H](N(C)C)[C@H]2O)[C@](C)(O)C[C@@H](C)CN(CCCNC(=O)Nc2ccc3ccccc3c2)[C@H](C)[C@@H](O)[C@]1(C)O | > 2 | 138 | > 2 | >960 | 127 | 48000 | 81 | 40000 | inactive | inactive |
| CC[C@H]1OC(=O)[C@H](C)[C@@H](O[C@H]2C[C@@](C)(OC)[C@@H](O)[C@H](C)O2)[C@H](C)[C@@H](O[C@@H]2O[C@H](C)C[C@H](N(C)C)[C@H]2O)[C@](C)(O)C[C@@H](C)CN(CCN(CCC#N)C(=S)NCCc2ccccc2)[C@H](C)[C@@H](O)[C@]1(C)O | > 2 | 295 | > 2 |  | 64 | 7000 | 369 | 6000 |  |  |
| CC[C@H]1OC(=O)[C@H](C)[C@@H](O[C@H]2C[C@@](C)(OC)[C@@H](O)[C@H](C)O2)[C@H](C)[C@@H](O[C@@H]2O[C@H](C)C[C@H](N(C)C)[C@H]2O)[C@](C)(O)C[C@@H](C)CN(CCNC(=S)Nc2cccc3ccccc23)[C@H](C)[C@@H](O)[C@]1(C)O | > 2 | 225 | > 2 |  | 99 | 20000 | 130 | 9000 |  |  |
| CC[C@H]1OC(=O)[C@H](C)[C@@H](O)[C@H](C)[C@@H](O[C@@H]2O[C@H](C)C[C@H](N(C)C)[C@H]2O)[C@](C)(O)C[C@@H](C)CN(CCNC(=O)Nc2ccc3ccccc3c2)[C@H](C)[C@@H](O)[C@]1(C)O | > 2 | 318 | > 2 |  | 99 | 16000 | 106 | 8000 |  |  |
| CC[C@H]1OC(=O)[C@H](C)[C@@H](O[C@H]2C[C@@](C)(OC)[C@@H](O)[C@H](C)O2)[C@H](C)[C@@H](O[C@@H]2O[C@H](C)C[C@H](N(C)C)[C@H]2O)[C@](C)(O)C[C@@H](C)CN(CCCNC(=S)NCCc2ccccc2)[C@H](C)[C@@H](O)[C@]1(C)O | > 2 | 215 | > 2 | 780 | 167 | 47000 | 200 | 23000 |  | inactive |
| CC[C@H]1OC(=O)[C@H](C)[C@@H](O[C@H]2C[C@@](C)(OC)[C@@H](O)[C@H](C)O2)[C@H](C)[C@@H](O[C@@H]2O[C@H](C)C[C@H](N(C)C)[C@H]2O)[C@](C)(O)C[C@@H](C)CN(CCNC(=O)NCCc2ccccc2)[C@H](C)[C@@H](O)[C@]1(C)O | > 2 | 546 | > 2 |  | 105 | > 50000 | 243 | 45000 |  |  |
| CC[C@H]1OC(=O)[C@H](C)[C@@H](O[C@H]2C[C@@](C)(OC)[C@@H](O)[C@H](C)O2)[C@H](C)[C@@H](O[C@@H]2O[C@H](C)C[C@H](N(C)C)[C@H]2O)[C@](C)(O)C[C@@H](C)CN(CCNC(=O)NCc2ccccc2)[C@H](C)[C@@H](O)[C@]1(C)O | > 2 | 320 | > 2 |  | 287 | > 50000 | 170 | 35000 |  |  |
| CC[C@H]1OC(=O)[C@H](C)[C@@H](O[C@H]2C[C@@](C)(OC)[C@@H](O)[C@H](C)O2)[C@H](C)[C@@H](O[C@@H]2O[C@H](C)C[C@H](N(C)C)[C@H]2O)[C@](C)(O)C[C@@H](C)CN(CCN(CCC#N)C(=O)Nc2ccc3ccccc3c2)[C@H](C)[C@@H](O)[C@]1(C)O | > 2 | 525 | > 2 |  | 125 | 11000 | 224 | 13000 |  |  |
